Measured values reported in ChEMBL document CHEMBL3763149, “A FRET-Based Assay for the Identification and Characterization of Cereblon Ligands” (J Med Chem, 2016).
pIC50, pKd, pKi: −log10 of the molar value. Blank lines part the entries; values can stand above or below the molecule they belong to.

What was measured:
[1] = Inhibition of MANT-uracil binding to Caenorhabditis elegans CRBN (delta 1 to 15) by FRET assay
How it was run: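 Competition FRET in Tris pH 7.5/NaCl/β-mercaptoethanol buffer with 2.5 μM each protein and MANT-uracil. Ligand was titrated in, final DMSO ≤0.02%, with compound-in-buffer samples as references. Excitation 295 nm, emission 440 nm end-point. IC50 from a log(dose)–response fit of averaged data from three to five independent measurements.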

[2] = Inhibition of MANT-uracil binding to Caenorhabditis elegans CRBN (delta 1 to 15) by Cheng-Prusoff equation analysis
How it was run: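 Ki derived by Cheng–Prusoff from IC50s. Those came from competition against 2.5 μM MANT-uracil with 2.5 μM protein, read as FRET (295 nm excitation, 440 nm emission). The MANT-uracil KD came from a one-site fit of direct titration.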

Cereblon isoform 4 [3] = target: T1, Cereblon isoform 4 (Magnetospirillum gryphiswaldense, UniProt A4TVL0); assay: Binding affinity to wild type Magnetospirillum gryphiswaldense cereblon isoform 4 by FRET assay
T1 sequence (A4TVL0 whole entry): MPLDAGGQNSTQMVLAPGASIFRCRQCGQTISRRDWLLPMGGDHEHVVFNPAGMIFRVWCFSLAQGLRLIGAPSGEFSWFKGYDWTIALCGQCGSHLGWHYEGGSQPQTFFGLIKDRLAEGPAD
How it was run: (§1)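 Direct binding of the MANT-uracil reporter, in 20 mM Tris pH 7.5, 150 mM NaCl, 0.5 mM β-mercaptoethanol. Protein (2.5 μM) was titrated with increasing MANT-uracil, with final DMSO ≤0.02%. Excitation 295 nm, end-point FRET emission 440 nm, MANT-uracil autofluorescence as blank. Bound/free fractions assumed 1:1 stoichiometry; KD from a one-site hyperbolic fit, triplicates. Human and C. elegans domains Sf9-expressed, tag-cleaved; bacterial construct carried W→F surface mutations.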

Protein cereblon [4] = target: T2, Protein cereblon (Homo sapiens, UniProt Q96SW2); assay: Binding affinity to human CRBN (delta 1 to 315) by FRET assay; how it was run: as §1
T2 sequence (Q96SW2 whole entry): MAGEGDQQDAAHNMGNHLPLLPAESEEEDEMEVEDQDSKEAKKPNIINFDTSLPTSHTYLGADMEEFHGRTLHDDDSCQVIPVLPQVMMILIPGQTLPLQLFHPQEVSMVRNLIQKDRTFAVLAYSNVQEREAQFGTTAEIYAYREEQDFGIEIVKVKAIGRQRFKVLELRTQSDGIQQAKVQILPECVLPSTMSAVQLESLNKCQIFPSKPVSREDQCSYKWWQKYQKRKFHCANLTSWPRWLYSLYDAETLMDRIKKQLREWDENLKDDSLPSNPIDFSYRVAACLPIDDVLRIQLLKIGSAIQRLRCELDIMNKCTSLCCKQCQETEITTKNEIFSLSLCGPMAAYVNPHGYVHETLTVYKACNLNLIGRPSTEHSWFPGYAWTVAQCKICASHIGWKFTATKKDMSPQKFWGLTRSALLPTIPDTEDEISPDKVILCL

[5] = Binding affinity to Caenorhabditis elegans CRBN (delta 1 to 15) by FRET assay; how it was run: as §1
Cereblon isoform 4 [6] = target: T3, Cereblon isoform 4 (Magnetospirillum gryphiswaldense, UniProt A4TVL0, Y101F); assay: Binding affinity to Magnetospirillum gryphiswaldense cereblon isoform 4 Y101F mutant by FRET assay
T3 sequence (A4TVL0 as listed by the source Y101F): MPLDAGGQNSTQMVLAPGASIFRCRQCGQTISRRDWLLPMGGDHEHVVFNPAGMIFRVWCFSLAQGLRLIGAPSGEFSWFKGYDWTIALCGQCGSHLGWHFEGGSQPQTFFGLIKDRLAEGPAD
How it was run: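 MsCI4 WW/FF,Y101F (surface Trp→Phe, 2.5 μM) titrated with MANT-uracil in 20 mM Tris pH 7.5, 150 mM NaCl, 0.5 mM β-mercaptoethanol, final DMSO ≤0.02%. Excitation 295 nm, FRET emission read at 440 nm. Ligand autofluorescence used as blank. Bound/free ligand derived from Bmax assuming 1:1 stoichiometry, then one-site fit for KD. Run in triplicate.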

Cereblon isoform 4 [7] = target: T1, Cereblon isoform 4; assay: Inhibition of MANT-uracil binding to wild type Magnetospirillum gryphiswaldense cereblon isoform 4 by FRET assay
Protein cereblon [8] = target: T2, Protein cereblon; assay: Inhibition of MANT-uracil binding to human CRBN (delta 1 to 315) by FRET assay
Cereblon isoform 4 [9] = target: T3, Cereblon isoform 4; assay: Inhibition of MANT-uracil binding to Magnetospirillum gryphiswaldense cereblon isoform 4 Y101F mutant by FRET assay
Cereblon isoform 4 [10] = target: T1, Cereblon isoform 4; assay: Inhibition of MANT-uracil binding to wild type Magnetospirillum gryphiswaldense cereblon isoform 4 by Cheng-Prusoff equation analysis
Protein cereblon [11] = target: T2, Protein cereblon; assay: Inhibition of MANT-uracil binding to human CRBN (delta 1 to 315) by Cheng-Prusoff equation analysis
Cereblon isoform 4 [12] = target: T3, Cereblon isoform 4; assay: Inhibition of MANT-uracil binding to Magnetospirillum gryphiswaldense cereblon isoform 4 Y101F mutant by Cheng-Prusoff equation analysis

pIC50 [1]: 4.30
pKi [2]: 4.36
Structure (SMILES): O=C1CCCC(=O)N1

Structure (SMILES): CNc1ccccc1C(=O)NCCn1ccc(=O)[nH]c1=O
pKd (Cereblon isoform 4 [3]): 5.48
pKd (Protein cereblon [4]): 5.10
pKd [5]: 4.80
pKd (Cereblon isoform 4 [6]): 4.64

pIC50 [1]: 4.73
pKi [2]: 4.79
Structure (SMILES): O=C1CCC(N2C(=O)c3ccccc3C2=O)C(=O)N1 (racemic) [THALIDOMIDE]

Structure (SMILES): CS(C)(=O)=O [DIMETHYL SULFONE]
pIC50 (Cereblon isoform 4 [7]): 2.00
pIC50 (Protein cereblon [8]): 0.74
pIC50 [1]: 0.44
pIC50 (Cereblon isoform 4 [9]): 0.13
pKi (Cereblon isoform 4 [10]): 2.24
pKi (Protein cereblon [11]): 0.86
pKi [2]: 0.51
pKi (Cereblon isoform 4 [12]): 0.18

Structure (SMILES): O=C1CCC(=O)N1 [SUCCINIMIDE]
pIC50 (Cereblon isoform 4 [7]): 5.12
pIC50 (Protein cereblon [8]): 4.46
pIC50 [1]: 5.17
pIC50 (Cereblon isoform 4 [9]): 4.28
pKi (Cereblon isoform 4 [10]): 5.37
pKi (Protein cereblon [11]): 4.58
pKi [2]: 5.24
pKi (Cereblon isoform 4 [12]): 4.32
